Experimental data taken from ChEMBL document CHEMBL1144711, “Polyaminohydroxamic acids and polyaminobenzamides as isoform selective histone deacetylase inhibitors” (J Med Chem, 2008).

Assays:
[1] = target: T1, Histone deacetylase (Homo sapiens) (UniProt Q13547+O15379+Q9UBN7+Q92769+Q9UQL6+Q8WUI4+Q9BY41+Q96DB2+P56524+Q9UKV0+Q969S8); settings: HeLa, at 1 µM
HCT-116 [2] = test: Cytotoxicity against human HCT116 cells assessed as cell viability after 96 hrs by MTS reduction assay; type: functional, cell-based; settings: HCT-116, 96 h
HCT-116 [3] = test: Increase in acetylated histone H3 level in human HCT116 cells at 10 uM after 24 hrs relative to control; type: functional
Procedure, shortened: (§1)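 HCT116 cells adhered overnight, then exposed to 10 μM compound for 24 h. Cells lysed in HEPES pH 7.9/NaCl/Triton buffer with protease inhibitors at 4 °C. 30 μg total protein per lane run on 10% Bis-Tris gels and blotted with antibodies to AcH3, AcH4, p21waf1 or acetylated α-tubulin, with α-actin also probed. Infrared fluorescent secondaries used for quantification; single determinations reported as fold increase.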

[4] = target: Histone deacetylase 3 (Homo sapiens) (UniProt O15379); test: Inhibition of human recombinant HDAC3; settings: concentration not given here
Histone deacetylase 3 (Homo sapiens), sequence (O15379 whole entry): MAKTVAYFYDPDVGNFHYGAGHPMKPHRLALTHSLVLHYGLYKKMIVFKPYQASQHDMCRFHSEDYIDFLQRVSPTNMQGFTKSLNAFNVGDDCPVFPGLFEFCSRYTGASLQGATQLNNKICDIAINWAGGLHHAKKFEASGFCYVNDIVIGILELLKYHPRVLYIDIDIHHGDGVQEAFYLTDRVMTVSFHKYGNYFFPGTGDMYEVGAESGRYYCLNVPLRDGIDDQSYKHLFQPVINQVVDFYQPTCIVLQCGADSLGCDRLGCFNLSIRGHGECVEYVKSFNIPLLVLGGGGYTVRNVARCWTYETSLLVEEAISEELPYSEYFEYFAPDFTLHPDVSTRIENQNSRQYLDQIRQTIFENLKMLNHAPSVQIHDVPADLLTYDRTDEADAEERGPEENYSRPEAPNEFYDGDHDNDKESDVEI

HCT-116 [5] = test: Increase in p21waf1 re-expression in human HCT116 cells at 10 uM after 24 hrs relative to control; type: functional
Procedure, shortened: as §1

HCT-116 [6] = test: Increase in acetylated histone H4 level in human HCT116 cells at 10 uM after 24 hrs relative to control; type: functional
Procedure, shortened: as §1

[7] = target: T2, Protein deacetylase HDAC6 (Homo sapiens) (UniProt Q9UBN7); test: Inhibition of human recombinant HDAC6; settings: concentration not given here
T2 sequence (whole entry): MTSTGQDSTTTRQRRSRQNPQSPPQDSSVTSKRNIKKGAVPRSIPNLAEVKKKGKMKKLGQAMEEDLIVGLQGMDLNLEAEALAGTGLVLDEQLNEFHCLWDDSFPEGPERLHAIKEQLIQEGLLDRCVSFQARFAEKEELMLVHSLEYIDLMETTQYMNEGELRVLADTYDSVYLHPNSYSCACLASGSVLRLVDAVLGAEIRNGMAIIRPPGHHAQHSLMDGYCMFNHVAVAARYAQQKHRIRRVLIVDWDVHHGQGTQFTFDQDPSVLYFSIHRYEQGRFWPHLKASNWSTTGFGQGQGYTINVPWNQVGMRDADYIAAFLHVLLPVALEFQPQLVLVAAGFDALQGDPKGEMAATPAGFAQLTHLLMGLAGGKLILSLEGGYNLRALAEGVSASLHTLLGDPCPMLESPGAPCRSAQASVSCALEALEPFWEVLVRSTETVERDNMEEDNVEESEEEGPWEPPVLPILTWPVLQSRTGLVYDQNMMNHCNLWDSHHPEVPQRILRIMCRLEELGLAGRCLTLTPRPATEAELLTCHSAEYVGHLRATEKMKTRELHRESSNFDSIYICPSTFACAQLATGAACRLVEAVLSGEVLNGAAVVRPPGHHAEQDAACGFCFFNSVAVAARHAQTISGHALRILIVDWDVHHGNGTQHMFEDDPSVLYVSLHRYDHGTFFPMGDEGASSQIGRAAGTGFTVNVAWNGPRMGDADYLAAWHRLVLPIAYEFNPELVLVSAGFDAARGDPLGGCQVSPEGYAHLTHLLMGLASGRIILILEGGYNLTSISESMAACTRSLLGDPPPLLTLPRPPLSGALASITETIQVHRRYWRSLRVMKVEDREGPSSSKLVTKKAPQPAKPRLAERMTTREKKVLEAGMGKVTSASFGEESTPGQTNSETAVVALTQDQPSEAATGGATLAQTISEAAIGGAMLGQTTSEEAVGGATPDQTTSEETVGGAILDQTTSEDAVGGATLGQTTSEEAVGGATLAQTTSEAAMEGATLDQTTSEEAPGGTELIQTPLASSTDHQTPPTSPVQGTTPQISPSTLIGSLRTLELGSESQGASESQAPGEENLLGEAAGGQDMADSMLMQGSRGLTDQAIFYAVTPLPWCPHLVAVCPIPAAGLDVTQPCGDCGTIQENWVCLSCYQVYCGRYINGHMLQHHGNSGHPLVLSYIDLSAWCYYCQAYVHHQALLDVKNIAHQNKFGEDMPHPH

HCT-116 [8] = test: Increase in acetylated alpha tubulin level in human HCT116 cells at 10 uM after 24 hrs relative to control; type: functional
Procedure, shortened: as §1

[9] = target: T1, Histone deacetylase (Homo sapiens); test: Inhibition of human HDAC in HeLa cells at 5 uM; type: cell-based
[10] = target: T1, Histone deacetylase (Homo sapiens); test: Inhibition of human HDAC at 1 uM
HCT-116 [11] = test: Cytotoxicity against human HCT116 cells assessed as cell viability after 96 hrs by MTS reduction assay in presence of diamine oxidase inhibitor aminoguanidine; type: functional, cell-based; settings: HCT-116, 96 h
Procedure, shortened: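 HCT116 cells in McCoy's 5A with 10% fetal calf serum, 37 °C, 5% CO2; 3000 cells/well seeded in triplicate and attached overnight. Medium replaced with fresh medium containing a range of compound concentrations for 96 h. CellTiter 96 One Solution MTS added for 1.5 h at 37 °C, absorbance read at 490 nm. Two separate experiments averaged to give IC50.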

[12] = Inhibition of [14C]spermidine uptake at human polyamine transporter in ML1 cells; type: cell-based
Procedure, shortened: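 Competition for 14C-spermidine uptake in ML-1 acute myelogenous leukemia cells. Concentration-dependent spermidine uptake measured in the presence of 0.0, 10.0, 25.0 and 50.0 μM test compound.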

Row | Structure (SMILES) | inhibition [1] [%] | inhibition [4] [%] | inhibition [7] [%] | inhibition [9] [%] | inhibition [10] [%] | IC50 (HCT-116 [2]) [µM] | Fold change (HCT-116 [3]) | Fold change (HCT-116 [5]) | Fold change (HCT-116 [6]) | Fold change (HCT-116 [8]) | IC50 (HCT-116 [11]) [µM] | Ki [12] [µM]
1 | CC(C)(C)c1ccc(CNCCCCNCCCNC(=O)CCCCCC(=O)NO)cc1 |  | 99.1 | 99.7 |  |  | > 100 | 21.49 | 2.33 | 20.84 | 253.25 |  | 
2 | CN(C)c1ccc(CN(CCCNCCCCNCc2ccc(C(C)(C)C)cc2)C(=O)CCCCC(=O)NO)cc1 | 2 |  |  |  |  |  |  |  |  |  |  | 
3 | CC(C)(C)c1ccc(CNCCCCNCCCNC(=O)CCCCCCCC(=O)NO)cc1 | 88.7 |  |  |  |  | > 100 | 0 | 0.61 | 3.25 | 11.99 |  | 
4 | CN(C)c1ccc(CNCCCCNCCCNC(=O)CCCCCCC(=O)NO)cc1 | 46.7 |  |  |  |  | > 100 | 0 | 0.46 | 1.36 | 6.76 |  | 
5 | CC(C)(C)c1ccc(CNCCCCNCCCNC(=O)CCCCCCC(=O)NCc2ccc(C(=O)Nc3ccccc3N)cc2)cc1 | 30.8 | 1.3 | 11.7 | 51.2 |  | > 100 | 1.19 | 2.55 | 1.12 | 2.27 |  | 
6 | CN(C)c1ccc(CN(CCCNCCCCN)C(=O)CCCCCCC(=O)NO)cc1 | 58.6 |  |  |  | 58.6 | 38.6 | 0 | 0.49 | 1.95 | 6.07 | > 100 | 
7 | CC(C)(C)c1ccc(CNCCCCNCCCNC(=O)CCCC(=O)NCc2ccc(C(=O)Nc3ccccc3N)cc2)cc1 | 28 |  |  | 37.4 |  | > 100 |  |  |  |  |  | 7.7
8 | CC(C)c1ccc(CNCCCCNCCCNC(=O)CCCCC(=O)NO)cc1 | 15.9 |  |  |  |  | > 100 | 3.76 | 3.01 | 14.22 | 75.7 |  | 

Now from value to molecule, other results behind:

Row | inhibition [1] [%] | inhibition [4] [%] | inhibition [7] [%] | inhibition [9] [%] | inhibition [10] [%] | Structure (SMILES) | IC50 (HCT-116 [2]) [µM] | Fold change (HCT-116 [3]) | Fold change (HCT-116 [5]) | Fold change (HCT-116 [6]) | Fold change (HCT-116 [8]) | IC50 (HCT-116 [11]) [µM] | Ki [12] [µM]
9 | 55.2 |  |  |  |  | O=C(CCCCCCC(=O)NCCCNCCCNCCCNCCC(c1ccccc1)c1ccccc1)NO | > 100 |  |  |  |  |  | 
10 | 71.3 |  |  |  |  | O=C(CCCCC(=O)NCCCNCCCCNCc1ccccc1-c1ccccc1)NO | > 100 | 3.34 | 2.01 | 17.4 | 89.01 |  | 
11 | 38.6 |  |  |  |  | O=C(CCCCCCC(=O)NCCCNCCCCNCc1ccccc1-c1ccccc1)NO | > 100 | 5.19 | 1.64 | 7.82 | 36.3 |  | 
12 | 73.9 |  |  |  |  | O=C(CCCCCCCCC(=O)NCCCNCCCCNCCC(c1ccccc1)c1ccccc1)NO | > 100 | 0 | 0.41 | 0.95 | 1.97 |  | 
13 |  |  |  | 66.7 |  | Nc1ccccc1NC(=O)c1ccc(CNC(=O)CCCCCCC(=O)NCCCNCCCCNCCC(c2ccccc2)c2ccccc2)cc1 | > 100 |  |  |  |  |  | 
14 | 46.3 |  |  |  |  | O=C(CCCCCC(=O)NCCCNCCCCNCCC(c1ccccc1)c1ccccc1)NO | > 100 |  |  |  |  |  | 
15 | 6.7 |  |  |  |  | O=C(CCCCC(=O)NCCCNCCCCNCCSc1ccccc1)NO | > 100 | 2.38 | 2.56 | 12.06 | 72.9 |  | 
16 | 41.4 |  |  |  |  | CC(C)c1ccc(CNCCCCNCCCNC(=O)CCCCCCC(=O)NO)cc1 | > 100 | 0 | 0.86 | 4.74 | 11.98 |  | 
17 | 54.6 |  |  |  |  | O=C(CCCCCCCC(=O)NCCCNCCCCNCCC(c1ccccc1)c1ccccc1)NO | > 100 |  |  |  |  |  | 
18 | 16.5 |  |  |  |  | O=C(CCCCCCC(=O)NCCCNCCCCNCCSc1ccccc1)NO | > 100 | 0 | 1.98 | 11.68 | 101.36 |  | 
